Experimental data reported in ChEMBL document CHEMBL4393705, “New chalcone-sulfonamide hybrids exhibiting anticancer and antituberculosis activity” (Eur J Med Chem, 2019).

Tests used:
Format in all cases: functional
HCC 2998 = assay: Anticancer activity against human HCC2998 cells assessed as cell growth inhibition measured after 48 hrs by SRB assay; conditions: HCC 2998, 48 h
In short: (§1)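 NCI-60 five-dose screen at 100, 10, 1.0, 0.1 and 0.01 µM final. Cells in RPMI-1640 with 5% FBS and 2 mM glutamine were seeded 24 h ahead at 37°C, 5% CO2. Compound exposure was 48 h, followed by TCA fixation and SRB staining, read at 515 nm. GI50 is the concentration giving 50% lower net protein increase than control, using time-zero plates.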

RPMI-8226 = assay: Anticancer activity against human RPMI8226 cells assessed as increase in cell death at 10 uM after 48 hrs by SRB assay relative to control
In short: (§2)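 NCI-60 single-dose screen at 10 µM in RPMI-1640 with 5% FBS and 2 mM glutamine. Exposure was 48 h at 37°C, 5% CO2, with time-zero plates fixed at dosing. Read-out was TCA fixation and SRB at 515 nm. Growth percent = (Ti−Tz)/Tz×100 where Ti<Tz, so negative values mean net cell loss.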

HOP-92 = assay: Anticancer activity against human HOP92 cells assessed as increase in cell death at 10 uM after 48 hrs by SRB assay relative to control; in short: as §2
786-0 = assay: Anticancer activity against human 786-O cells assessed as increase in cell death at 10 uM after 48 hrs by SRB assay relative to control; in short: as §2
PC-3 = assay: Anticancer activity against human PC3 cells assessed as increase in cell death at 10 uM after 48 hrs by SRB assay relative to control; in short: as §2
COLO 205 = assay: Anticancer activity against human COLO205 cells assessed as cell growth inhibition measured after 48 hrs by SRB assay; conditions: COLO 205, 48 h; in short: as §1
KM12 = assay: Anticancer activity against human KM12 cells assessed as cell growth inhibition measured after 48 hrs by SRB assay; conditions: KM12, 48 h; in short: as §1
IGROV-1 = assay: Anticancer activity against human IGROV1 cells assessed as cell growth inhibition measured after 48 hrs by SRB assay; conditions: IGROV-1, 48 h; in short: as §1
TK-10 = assay: Anticancer activity against human TK10 cells assessed as cell growth inhibition measured after 48 hrs by SRB assay; conditions: TK-10, 48 h; for CC50: read-out: LC50 (the source's name)
In short: (§3)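 NCI 60-cell screen, five-dose mode at 100, 10, 1.0, 0.1 and 0.01 µM. Cells grown in RPMI-1640 with 5% FBS and 2 mM L-glutamine, seeded and held 24 h at 37°C, 5% CO2, then exposed for 48 h. Fixed with cold TCA (10% final), stained with 0.4% SRB and read at 515 nm. Time-zero plates were used. GI50 is the concentration giving 50% lower net protein increase than control.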

T47D = assay: Anticancer activity against human T47D cells assessed as cell growth inhibition measured after 48 hrs by SRB assay; in short: as §3
HCT-116 = assay: Anticancer activity against human HCT116 cells assessed as increase in cell death at 10 uM after 48 hrs by SRB assay relative to control; in short: as §2
M14 = assay: Anticancer activity against human M14 cells assessed as increase in cell death at 10 uM after 48 hrs by SRB assay relative to control; in short: as §2
K562 = assay: Anticancer activity against human K562 cells assessed as tumour cell growth at 10 uM after 48 hrs by SRB assay relative to control
In short: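 NCI 60-line primary screen at a single 10 μM dose in RPMI-1640 with 5% FBS and 2 mM L-glutamine. Cells were preincubated 24 h at 37 °C in 5% CO₂, with time-zero plates fixed with TCA. Compounds (DMSO, diluted in gentamicin medium) were incubated 48 h, then cells TCA-fixed and stained with 0.4% SRB (A515). Growth percent was derived from time-zero, control and treated absorbances.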

SF-539 = assay: Anticancer activity against human SF539 cells assessed as increase in cell death at 10 uM after 48 hrs by SRB assay relative to control
In short: (§4)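 NCI single-dose screen at 10 µM. Cells in RPMI-1640 with 5% FBS and 2 mM L-glutamine, preincubated 24 h, then exposed 48 h at 37°C, 5% CO2. Protein measured by TCA fixation and SRB staining, absorbance 515 nm. Growth percent is calculated against time-zero and untreated control plates; negative values indicate net cell loss.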

U-251 = assay: Anticancer activity against human U251 cells assessed as increase in cell death at 10 uM after 48 hrs by SRB assay relative to control; in short: as §4

| Structure (SMILES) | GI50 (HCC 2998) | LC50 (HCC 2998) | GI50 (COLO 205) | LC50 (concentration giving 50% net cell kill) (COLO 205) | GI50 (KM12) | LC50 (lethal concentration, 50% net cell kill) (KM12) | GI50 (IGROV-1) | LC50 (concentration giving 50% net cell kill) (IGROV-1) | GI50 (TK-10) | CC50 (TK-10) | GI50 (T47D) | LC50 (T47D) | further results |
| --- | --- | --- | --- | --- | --- | --- | --- | --- | --- | --- | --- | --- | --- |
| COc1ccc(C(=O)/C=C/c2ccc(Cl)cc2)cc1S(N)(=O)=O | 1.78 µM | 7.48 µM | 2.03 µM | 17.4 µM | 1.73 µM | 8.26 µM | 2.67 µM | 48.1 µM | 2.47 µM | 27.5 µM | 3.2 µM | 59 µM | Activity (RPMI-8226): 31.74%; Activity (HOP-92): 26.57%; Activity (786-0): 30.67%; Activity (PC-3): 55.63%; Activity (HCT-116): 78.33%; Activity (M14): 57.32% |
| COc1ccc(C(=O)/C=C/c2ccc(Cl)cc2)cc1S(=O)(=O)Nc1c(N)nc(SC)[nH]c1=O | 1.92 µM | 6.5 µM | 1.76 µM | 6.68 µM | 2.09 µM | 9.76 µM | 3.25 µM | 80.2 µM | 2.98 µM | 32.3 µM | 2.45 µM | 38.8 µM | Activity (K562): 3.84%; Activity (SF-539): 5.49%; Activity (U-251): 4.2% |
